Screens from PubChem BioAssay.
Rev-RRE block = HIV Rev-RRE protein-RNA interaction inhibition; inhibition, % at 8 µM; AID 704; P05866; Rev peptide-RRE RNA binding, FRET; 97,000 compounds, 0.79% hits;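 active = inhibition above the screen-wide mean plus 3 SD, cut at about 35% in these data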
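Test system – labelled RRE RNA duplex and labelled Rev peptide · Signal – fluorescein-to-Cy5 FRET, 480 nm excitation · Evaluation – % inhibition of FRET ratio versus controls · Benchmarks – DMSO low control, neomycin B high control · Incubation – 5 min RNA-compound premix plus 15 min binding step, 25 °C · Medium – HEPES pH 7.5 salt buffer with EDTA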
CYP2C19 activ = cytochrome P450 2C19 (human) activation. P33261. recombinant CYP2C19, luciferin-H EGE luminescence; stronger effect = higher value; 0 = fully inhibited enzyme, 1 = untreated enzyme. activation factor at 5 µM. 96,000 tested, under 10 active. AID 1025;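 active = activation factor of at least 2 at 5 µM in the primary screen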
Cav32 inh = human Cav3.2 channel inhibition, primary screen; B-score at 10 µM; Cav3.2-expressing cells, Fluo-4 calcium fluorescence FDSS; stronger effect = lower value; O95180; 100,000 compounds, 4% hits;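 active = single-dose well whose peak fluorescence ratio is a statistical outlier from its plate by either plate-standardised score or position-corrected B-score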
CYP2C9 inhib = inhibitors of human CYP2C9; P11712; CYP2C9 Supersomes, luciferin-H conversion, luminescence; inhibition, % at 5 µM; 96,000 compounds, 20% hits; AID 777;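 active = blocking of liver enzyme CYP2C9 beyond about 50% at 5 µM, limit read from the data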
CYP2C9 activ = CYP2C9 (human) activation. recombinant CYP2C9, luciferin-H conversion, luminescence; stronger effect = higher value; factor 1 = untreated enzyme, 0 = blocked. 96,000 compounds, 1.4% hits. activation factor at 5 µM. AID 1024;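 active = activation factor of 2 or more for CYP2C9 at a 5 µM dose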
CYP2C19 inhib = blocks human cytochrome P450 2C19 | P33261 | CYP2C19 Supersomes, luciferin-H EGE luminescence, 30 min | inhibition, % at 5 µM | 96,000 compounds, 21% hits | AID 778;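 active = CYP2C19 inhibition above a set limit at 5 µM in the primary screen, cut at about 50% in these data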
Of the large screens only hits and unclear results are named; the others gave an inactive call; [ ] = another dose, or the depositor's remark. Rows were chosen to be rich in hits. Some 27% of all compounds tested hit in one or more screens of this group.

c1ccc2c(N3CCCC3)nc(-c3ccncc3)nc2c1	CYP2C19 inhib 84
NC(=O)C1CCN(S(=O)(=O)c2cccc(S(=O)(=O)N3CCCCC3)c2)CC1	none
O=S(=O)(Nc1ccncc1)c1ccccc1	none
O=C1CNC(=O)N1Cc1ccc(Br)cc1	none
CCC(C)(C)n1nnnc1C(c1cc(OC)ccc1OC)N1CCC(C(N)=O)CC1 (configuration not stated)	none (no result: CYP2C19 activ, CYP2C9 inhib, CYP2C9 activ, CYP2C19 inhib)
Cc1cccc(CC2CC(=O)N(c3ccccc3)C2=O)c1 (configuration not stated)	CYP2C19 inhib 88
NC(=O)CSc1nc(-c2ccccc2Cl)ns1	none
Cc1c(NC(=O)c2ccc3c(c2)C(=O)N(CC2CCCO2)C3=O)cccc1C(=O)O (configuration not stated)	none (no result: Cav32 inh)
Cn1c(-c2ccc3c(c2)OCO3)cnc1NCc1ccccc1	none
Cc1nc2c(ccc3nc(NC(=O)C(c4ccccc4)c4ccccc4)sc32)s1	none (no result: Rev-RRE block, CYP2C19 activ, CYP2C9 inhib, CYP2C9 activ, CYP2C19 inhib)
Cn1c(-c2ccc3c(c2)OCO3)cnc1NCc1cccc(Cl)c1	Cav32 inh -4.8
COC(=O)C1=C(N)Oc2cc(C)n(CC3CCCO3)c(=O)c2C1c1ccc(Cl)cc1 (configuration not stated)	Cav32 inh -3.1, CYP2C9 inhib 57, CYP2C19 inhib 67
CC1CN(C(=O)/C=C/c2cccc([N+](=O)[O-])c2)CC(C)O1 (configuration not stated)	none (no result: CYP2C19 activ, CYP2C9 inhib, CYP2C9 activ, CYP2C19 inhib)
COc1ccccc1N(CC(=O)Nc1cc(C)on1)S(=O)(=O)c1ccc(Cl)cc1	Cav32 inh -2.39, CYP2C9 inhib 97.7, CYP2C19 inhib 90.8
CCOc1ccc(N(CC(=O)Nc2ccc(OC)cc2)S(=O)(=O)c2c(C)noc2C)cc1	none
CN(C)CCCNCCCNC(=O)/C(=N\O)c1ccccn1	none (no result: CYP2C19 activ, CYP2C9 inhib, CYP2C9 activ, CYP2C19 inhib)
COc1ccc(-n2c(SCC(=O)Nc3ccccc3)nnc2-c2ccc(NS(=O)(=O)c3ccc(C)cc3)cc2)cc1	none
N=c1nc(SCCC(=O)O)ss1	none
COc1ccc(C(=O)Nc2cc(C(=O)NCCc3ccccc3)ccc2Cl)cc1	CYP2C9 inhib 82.9, CYP2C19 inhib 57.3
COc1ccc(C(c2nnnn2Cc2cccs2)N2CCN(c3ccccc3F)CC2)cc1OC (configuration not stated)	none (no result: Rev-RRE block)
O=C(NC(=S)Nc1ccc(N2CCCCC2)c(Cl)c1)c1cccs1	none (no result: CYP2C19 activ, CYP2C9 inhib, CYP2C9 activ, CYP2C19 inhib)
CC1=C(C(=O)Nc2ccccc2C)C(c2ccc(C)o2)n2c(s/c(=C/c3ccccc3)c2=O)=N1 (configuration not stated)	none
CCOC(=O)C1=C(C)Nc2nc(SCC)nn2C1c1ccc(OC)cc1 (configuration not stated)	none
CCN(CC)S(=O)(=O)c1cc(C(=O)NC2=NCCS2)ccc1Cl	none
CCCCOc1ccccc1NC(=O)CSc1nnnn1C(C)(C)C	CYP2C9 inhib 74, CYP2C19 inhib 56
COc1ccc(C(=O)OCCN2C(=O)c3ccccc3C2=O)cc1	CYP2C9 inhib 72, CYP2C19 inhib 93
CCN(CC)CCN(C(=O)Cn1nnc(-c2ccc(OC)c(OC)c2)n1)C(C(=O)NC1CCCC1)c1ccc(F)cc1 (configuration not stated)	none
c1ccc2nc3ccccc3nc2c1	Cav32 inh -4.4 (no result: Rev-RRE block, CYP2C19 activ, CYP2C9 inhib, CYP2C9 activ, CYP2C19 inhib)
COc1ccc(-c2cc(C(=O)Nc3c(C)nn(Cc4ccccc4Cl)c3C)no2)cc1OC	CYP2C9 inhib 63
COc1ccc(Cc2nc(C(=O)Nc3ccc(F)cc3)cs2)cc1	CYP2C9 inhib 86.7, CYP2C19 inhib 88.6
CCCCNCC(=O)Nc1sc(C)c(C)c1C(=O)OCC	none (no result: CYP2C19 activ, CYP2C9 inhib, CYP2C9 activ, CYP2C19 inhib)
CCCOC(=O)c1ccc(OC(=O)c2ccco2)cc1	CYP2C9 activ 2
COc1ccccc1CN1C(=S)SC(C)(C)C1NO (configuration not stated)	CYP2C9 inhib 68, CYP2C19 inhib 91
CCCOCCOC(=O)c1[nH]c2c(c1C)C(=O)CC(c1cc(OC)ccc1OC)C2 (configuration not stated)	Cav32 inh -5.3 (no result: Rev-RRE block, CYP2C19 activ, CYP2C9 inhib, CYP2C9 activ, CYP2C19 inhib)
Clc1ccc2c(NNc3ccccc3Cl)ccnc2c1	CYP2C9 inhib 60
CC(=O)c1c(C)[nH]c(C(=O)NCc2cccs2)c1C	none
COc1ccccc1OCCSc1nnnn1-c1ccc(C)cc1	Cav32 inh -5, CYP2C19 inhib 99 (no result: Rev-RRE block)
CCc1nc(C)cn1S(=O)(=O)c1cc(C)c(OC)cc1C	Cav32 inh -3.8, CYP2C19 inhib 62
Cc1cc(O)ccc1Nc1nc2ccccc2nc1Nc1ccc(O)cc1C	CYP2C9 inhib 96, CYP2C19 inhib 87
N#Cc1c2n(c3c(=O)n(Cc4ccccc4Cl)cnc13)CCCCC2	CYP2C9 inhib 67.6, CYP2C19 inhib 59.0 (no result: Cav32 inh)
O=C(Nc1nnc(-c2ccc3c(c2)CCCC3)o1)C1COc2ccccc2O1 (configuration not stated)	Cav32 inh -4.88
COc1cc(C2C3=C(Nc4ncnn42)c2ccccc2CC3)cc(OC)c1OC (configuration not stated)	CYP2C9 inhib 66, CYP2C19 inhib 66
CCCn1c(C)nc2c(c1=O)c1nc3ccccc3nc1n2CCC1=CCCCC1	none
N#Cc1ccc(CSc2nnc(-c3cccnc3)n2-c2ccccc2)cc1	none (no result: Rev-RRE block)
O=C1c2ccccc2NC(c2ccc3c(c2)OCCO3)N1c1ccc2c(c1)OCCO2 (configuration not stated)	CYP2C9 inhib 94.4, CYP2C19 inhib 79.4 (no result: Rev-RRE block)
COc1cccc(OC)c1OCCOCCn1cnc2ccccc2c1=O	CYP2C19 inhib 77
CCOC(=O)c1sc(NC(=O)c2c(C)nn(Cc3ccccc3)c2C)cc1C	none
COC(=O)[C@H](CCSC)NS(=O)(=O)c1ccccc1Br	none (no result: Rev-RRE block, CYP2C19 activ, CYP2C9 inhib, CYP2C9 activ, CYP2C19 inhib)
COc1ccc2nc(C)[nH]c(=O)c2c1	none
Cc1ccc(N(CC(=O)N/N=C/c2ccco2)S(=O)(=O)c2ccccc2)cc1	none
CC(CN1CCCC1)OC(=O)COc1ccccc1 (configuration not stated)	none
COc1ccc(C[C@H]2CN3C(=NC[C@@H]3Cc3ccc(O)cc3)N2C[C@H](C)NC(=O)c2ccc(C)c(Br)c2)cc1	none (no result: Rev-RRE block, CYP2C19 activ, CYP2C9 inhib, CYP2C9 activ, CYP2C19 inhib)
Cc1ccc(C2NS(=O)(=O)N=C2N)cc1 (configuration not stated)	none
COCCNC(=O)c1cc2oc3ccccc3c2n1C	CYP2C9 inhib 79.4, CYP2C19 inhib 90.4
CCOc1cc(N2CCOCC2)c(OCC)cc1NC(=O)C(NC(=O)c1ccco1)C(C)C (configuration not stated)	none (no result: Rev-RRE block)
Cc1ccc(-c2nnc3n2N=C(c2ccccc2Br)CS3)cc1	Cav32 inh -4.02
Cc1sc2nc(C)n(/N=C/c3ccccc3)c(=O)c2c1C	CYP2C19 inhib 76.6
Cc1ccc(O)c(NC(=O)c2cccc(NC(=O)c3ccco3)c2)c1	CYP2C19 inhib 53
Cc1ccc(S(=O)(=O)N2CCN(CC(=O)NC(=O)NCc3ccccc3)CC2)cc1C	none
CCOc1ccccc1NC(=O)C1CCN(c2ccc(S(=O)(=O)N3CCCC3)cc2)CC1	CYP2C9 inhib 54
COc1cc(-c2nc(-c3ccc4c(c3)-c3ccccc3S4(=O)=O)c(-c3ccccc3)[nH]2)cc(OC)c1O	CYP2C9 inhib 78, CYP2C19 inhib 79
Cc1ncc(CSc2nnnn2-c2ccccc2)c(N)n1	CYP2C19 inhib 64
CCCCNC(=O)c1sc(=S)n(-c2ccccc2OC)c1N	none
CCN(CC)c1nc(-c2cccc(OC)c2O)nc2ccccc12	none
COc1ccc(C(C(=O)NC2CCCC2)N(C(=O)c2ccoc2C)c2ccc(C)cc2)cc1 (configuration not stated)	CYP2C9 inhib 73, CYP2C19 inhib 50
COc1ccc(NC(=O)CSc2nnc(-c3ccccc3Cl)n2Cc2ccco2)c(OC)c1	CYP2C9 inhib 51, CYP2C19 inhib 55
Cc1cc(C)cc(N(C(=O)CNC(=O)c2cccs2)C(C(=O)NC2CCCC2)c2cccnc2)c1 (configuration not stated)	none
